ChEMBL document CHEMBL5365542, “Difluoromethyl-1,3,4-oxadiazoles Are Selective, Mechanism-Based, and Essentially Irreversible Inhibitors of Histone Deacetylase 6” (J Med Chem, 2023)
Substitutions are numbered along the chain they refer to. Active and inactive are the calls of the source.

Tests used:
[1] = tested on: T1, Histone deacetylase 6 (Danio rerio), F8W4B7 [H574A]; experiment: Irreversible inhibition of Danio rerio HDAC6 H574A mutant catalytic domain 2 assessed as enzyme catalysed ring opening by measuring reduction in 2-(benzylamino)-N'-(2,2,2-trifluoroacetyl)pyrimidine-5-carbohydrazide formation at 100 uM incubated overnight by LC-MS analysis
T1 sequence (whole entry): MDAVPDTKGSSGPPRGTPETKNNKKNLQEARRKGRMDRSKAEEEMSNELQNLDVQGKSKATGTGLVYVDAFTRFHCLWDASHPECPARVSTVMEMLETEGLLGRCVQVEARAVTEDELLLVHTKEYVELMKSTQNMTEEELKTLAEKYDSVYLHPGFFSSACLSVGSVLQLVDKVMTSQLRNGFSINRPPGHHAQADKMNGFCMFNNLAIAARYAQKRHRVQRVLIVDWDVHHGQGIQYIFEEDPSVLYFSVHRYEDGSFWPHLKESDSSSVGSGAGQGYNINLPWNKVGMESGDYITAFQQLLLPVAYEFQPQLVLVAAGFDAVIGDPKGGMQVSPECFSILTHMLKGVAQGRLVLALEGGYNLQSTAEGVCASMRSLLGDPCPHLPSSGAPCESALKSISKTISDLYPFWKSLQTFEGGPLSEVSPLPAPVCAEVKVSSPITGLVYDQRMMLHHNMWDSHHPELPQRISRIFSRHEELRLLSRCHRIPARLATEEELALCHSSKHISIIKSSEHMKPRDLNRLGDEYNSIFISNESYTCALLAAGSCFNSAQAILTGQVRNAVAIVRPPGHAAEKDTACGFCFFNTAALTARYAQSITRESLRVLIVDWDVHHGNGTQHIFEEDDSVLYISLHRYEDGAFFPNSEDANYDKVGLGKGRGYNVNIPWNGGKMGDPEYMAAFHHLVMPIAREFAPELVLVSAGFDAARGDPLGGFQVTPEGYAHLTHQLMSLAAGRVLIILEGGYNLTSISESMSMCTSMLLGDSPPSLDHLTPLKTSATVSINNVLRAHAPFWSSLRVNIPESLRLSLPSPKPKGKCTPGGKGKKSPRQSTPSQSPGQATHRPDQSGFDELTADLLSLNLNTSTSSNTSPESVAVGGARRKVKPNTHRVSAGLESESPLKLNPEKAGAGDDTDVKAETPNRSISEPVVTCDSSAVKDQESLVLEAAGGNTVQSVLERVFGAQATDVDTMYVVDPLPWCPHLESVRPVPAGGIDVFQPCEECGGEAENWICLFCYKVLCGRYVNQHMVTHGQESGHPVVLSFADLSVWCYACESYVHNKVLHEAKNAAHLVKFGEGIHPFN
Procedure, shortened: (§1)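 Zebrafish HDAC6 CD2 mutants were made by site-directed mutagenesis and expressed in BL21(DE3). Enzyme at 50 μM was incubated overnight with 100 μM inhibitor in 50 mM HEPES pH 7.5, 100 mM KCl, 1 mM TCEP, 5% glycerol; an enzyme-free control was included. Protein was methanol-precipitated and filtered, and products were analysed by C18 UPLC-MS with a 2-min gradient.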

[2] = tested on: T1, Histone deacetylase 6 (Danio rerio), F8W4B7 [H574A]; experiment: Irreversible inhibition of Danio rerio HDAC6 H574A mutant catalytic domain 2 assessed as enzyme catalysed ring opening by measuring reduction in 2-(Benzylamino)-N'-(2,2-difluoroacetyl)pyrimidine-5-carbohydrazide formation at 100 uM incubated overnight by LC-MS analysis; procedure, shortened: as §1
[3] = tested on: T2, Histone deacetylase 6 (Danio rerio), F8W4B7 [H573A]; experiment: Irreversible inhibition of Danio rerio HDAC6 H573A mutant catalytic domain 2 assessed as enzyme catalysed ring opening by measuring reduction in 2-(Benzylamino)pyrimidine-5-carbohydrazide formation at 100 uM incubated overnight by LC-MS analysis; procedure, shortened: as §1
T2 sequence (whole entry): T1 sequence (whole entry) with H573A, A574H

Measured: inhibition

FC(F)c1nnc(-c2cnc(NCc3ccccc3)nc2)o1
active: all assays above

FC(F)(F)c1nnc(-c2cnc(NCc3ccccc3)nc2)o1
active: all assays above
